# Not all results are given here.
# HKDC1 act: HKDC1 (human) hexokinase activation | Q2TB90 | recombinant HKDC1, G6PDH/diaphorase resazurin fluorescence; active compounds read low | activity change, negative = activation, % at 20 µM | 340,000 tested, 0.056% active;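 active means activation of 40% or more at 20 µM, a change of -40% or lower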
# Target sequence (Q2TB90 whole entry, looked up): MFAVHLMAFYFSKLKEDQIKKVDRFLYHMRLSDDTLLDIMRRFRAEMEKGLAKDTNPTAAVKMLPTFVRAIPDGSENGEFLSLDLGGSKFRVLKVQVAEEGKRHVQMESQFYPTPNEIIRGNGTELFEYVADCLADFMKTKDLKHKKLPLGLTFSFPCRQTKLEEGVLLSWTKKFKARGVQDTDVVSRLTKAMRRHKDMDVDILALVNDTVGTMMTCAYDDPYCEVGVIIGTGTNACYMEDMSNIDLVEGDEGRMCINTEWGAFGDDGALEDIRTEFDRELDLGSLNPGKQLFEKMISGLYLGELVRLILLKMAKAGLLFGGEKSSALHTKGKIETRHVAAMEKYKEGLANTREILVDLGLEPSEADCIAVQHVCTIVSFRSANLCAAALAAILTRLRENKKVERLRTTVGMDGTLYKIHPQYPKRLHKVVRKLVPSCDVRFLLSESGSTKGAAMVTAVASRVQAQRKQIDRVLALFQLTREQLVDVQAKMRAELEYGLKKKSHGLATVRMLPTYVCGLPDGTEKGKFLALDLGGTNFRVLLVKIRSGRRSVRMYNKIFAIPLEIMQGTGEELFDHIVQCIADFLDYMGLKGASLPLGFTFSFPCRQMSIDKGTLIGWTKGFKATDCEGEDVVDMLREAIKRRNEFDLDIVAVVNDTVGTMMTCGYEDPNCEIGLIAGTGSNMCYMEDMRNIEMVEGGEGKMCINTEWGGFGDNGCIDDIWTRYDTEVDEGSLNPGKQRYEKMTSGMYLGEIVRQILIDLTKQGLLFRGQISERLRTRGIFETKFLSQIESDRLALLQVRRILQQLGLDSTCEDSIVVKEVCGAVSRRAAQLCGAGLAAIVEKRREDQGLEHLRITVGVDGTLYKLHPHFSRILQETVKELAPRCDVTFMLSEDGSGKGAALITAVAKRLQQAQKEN
#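 Signal: coupled resazurin-to-resorufin fluorescence, Ex 525/Em 613 nm. Test system: in-house human HKDC1 enzyme, G6PDH and diaphorase coupling enzymes. Quantity: HKDC1 5 µg/mL. Timing: 90 min reaction at room temperature, dark.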
# Hits are given with their value; i = inactive.
SMILES,HKDC1 act
O=C(O)c1[nH]c2ccccc2c1C(c1cc(Cl)cc([N+](=O)[O-])c1O)c1c(C(=O)O)[nH]c2ccccc12,i
Cc1cc(C)n2cc(CSc3nnc(-c4ccccc4)c(-c4ccccc4)n3)nc2n1,i
Clc1ccc(N=c2ssnc2Cl)nc1,-193.9
CC(=O)N(C1=C(Cl)C(=O)c2ccccc2C1=O)C1CCCCC1,i
Cc1cc(C(=O)COC(=O)c2cc(O)c3ccccc3c2O)c(C)n1CC1CCCO1 (stereo unspecified),i
CCOc1ccc(S(=O)(=O)Nc2cc(SCC(=O)O)c(O)c3ccccc23)cc1,i
CC(=O)NC1C(=O)N(CCN2CCOCC2)c2ccc(Br)cc21 (stereo unspecified),i
COCc1cc(SC2CCCCC2)nc(C)n1,i
CCOc1ccc2c(ccc(/C=C/c3cc(C)c4cccnc4c3O)[n+]2C)c1,i
COc1cc(C2c3c([nH]c(=O)[nH]c3=O)Nc3ccc4ccccc4c32)cc(OC)c1OC (stereo unspecified),i
O=C1C=C(N2CCOCC2)c2ccccc2C1=O,i
O=C(COc1ccccc1/C=C\c1[nH]c(=O)[nH]c(=O)c1[N+](=O)[O-])Nc1ccccc1,i
COC1(NS(=O)(=O)c2ccc(Br)cc2)C(C)=CC(=O)C=C1C,i
Cc1nc2c(c(=O)c3ccccc3n2C)c(=O)n1-c1ccccc1,i
COc1cc(SC#N)ccc1N=Cc1c(C)[nH]n(-c2ccc(Cl)cc2)c1=O,-40.7
CC(C)c1ccc(S(=O)(=O)/N=C2/C=C(Sc3ncn[nH]3)C(=O)c3ccccc32)cc1,i
C=CC(=O)N1C/C(=C/c2ccccc2)C(=O)/C(=C\c2ccccc2)C1,i
O=C(O)c1cc(O)c2c(c1)C(=O)c1cccc(O)c1C2=O,i
COc1cc(N(C)C)ccc1C=c1c2ccccc2n2c1cc(-c1ccccc1)[n+]2C,i
CC(=O)Nc1ccc(C2=NNC(=Nc3ccc(S(=O)(=O)N4CCOCC4)cc3)SC2)cc1,-338.8
Cc1n[nH]c(=O)c2c(NC(=O)CSc3nnc(C4CC4)n3C)oc(C)c12,i
O=C(O)CSc1cc(NS(=O)(=O)c2cccc([N+](=O)[O-])c2)c2ccccc2c1O,i
Oc1ccc2ccccc2c1/C=N/c1nccs1,i
CC(=O)N1c2ccc(Cl)cc2C2C=CCC2C1c1cccc2ccccc12 (stereo unspecified),i
O=C1C(Nc2ccccc2)=C/C(=N/S(=O)(=O)c2cccs2)c2ccccc21,i
SMILES,HKDC1 act
Cn1c(-c2ccccc2)c(C(=O)CC#N)c2ccccc21,-45.2
Nn1cnnc1N/N=C/c1cc(Br)cc(Br)c1O,-52.2
O=C(Cc1ccc(Cl)cc1Cl)Nc1cccc(S(=O)(=O)Nc2ccccc2F)c1,-40.7
COC1=C(Br)C(=O)c2ncccc2C1=O,i
O=[N+]([O-])c1ccc(Sc2nc3ccccc3o2)c([N+](=O)[O-])c1,i
CC(NNC(=S)N1CCN(c2ccccn2)CC1)c1nccc2ccccc12 (stereo unspecified),-41.9
Nc1nc(Cl)c(N)c(NCC2(CO)CC(CCc3ccccc3)C2)n1 (stereo unspecified),i
Fc1ccccc1N=C1NN=C(c2ccccc2)CS1,-82.5
O=C(OCC(=O)N1CCN(C(=O)c2ccco2)CC1)c1cc(-c2ccccc2)nc2ccccc12,i
O=C(NC(=S)NNC(=O)c1cnccn1)c1ccc(F)cc1,-48.5
O=C(O)CN1C(=O)/C(=C2\C(=O)N(Cc3ccccc3Cl)c3ccccc32)SC1=S,i
CC1=C(SCc2ccccc2)C(=O)c2ccccc2C1=O,i
COc1ccc(/C=C/C(=O)NC(=S)NNC(=O)c2cnccn2)cc1,-40.3
CCOC(=O)C1=C(Cc2ccc(Cl)cc2)C(=O)c2ccccc2C1=O,i
Cc1ccc(S(=O)(=O)/N=C2/C=C(Sc3ncn[nH]3)C(=O)c3ccccc32)cc1,i
COC(=O)CCC(=O)OC1(C)C(=O)C2=CN(Cc3ccccc3)C(c3ccc(OC)cc3)=CC2=C(Br)C1=O (stereo unspecified),i
COc1cc2c(C#N)c(N3CCc4ccccc4C3)nc(N)c2c(N)n1,i
O=C(O)c1ccccc1-c1ccc(/C=c2\sc3nc4cc(Br)cnc4n3c2=O)o1,i
Cc1ccc(S(=O)(=O)Nc2c(O)ccc3ccccc23)cc1,i
Cc1ccc(N=C2C(=S)N(c3ccc(C)cc3)C(=N)N2/N=C/c2ccc(Cl)cc2)cc1,-119.5
Cc1ccc(S(=O)(=O)/N=C2\C=C(Nc3cccc(C(=O)O)c3)C(=O)c3ccccc32)cc1,i
O=C1C(Cl)=C(NC(=O)c2ccccc2)C(=O)C(Cl)=C1NC(=O)c1ccccc1,i
Cc1cc(C(F)F)n2ncc(C(=O)NCCc3ccc(Cl)cc3)c2n1,i
O=C(NCCc1ccccc1)c1cnn2c(C(F)F)cc(C3CC3)nc12,i
NC(=S)N/N=C/c1ccc(Br)o1,-55.3
SMILES,HKDC1 act
COC(=O)c1ccc2c(c1)C(C)(C)C(/C=C/c1ccccc1O)=[N+]2C,i
CC(=O)C1=C(c2cccc([N+](=O)[O-])c2)N(C(C)=O)n2c(C)nnc2S1,-307.8
COc1ccc2c(c1)CCc1c(C(=O)N3CCCc4ccccc43)noc1-2,i
CCc1ccc(S(=O)(=O)/N=C2\C=C(Nc3ccc(C(=O)O)cc3)C(=O)c3ccccc32)cc1,i
CCN(CC)S(=O)(=O)c1cccc(C(=O)N/N=C(\C)c2ccc(O)cc2O)c1,-42.7
O=C(O)CCNc1cc(N2CCN(C(=O)c3ccco3)CC2)c2noc3c2c1C(=O)c1ccccc1-3,i
COc1ccc(C(=O)c2coc3c2C(=O)C(=O)c2ccccc2-3)cc1,i
Cc1[nH]c2ccccc2c1C(C#N)(C#N)C1C(=O)c2ccccc2C1=O,i
C/C(=N\NC(=O)c1cc(C2CC2)nc2ccccc12)c1ccc(O)cc1O,-44.0
CCOC(=O)C1=C(O)c2ccccc2C(=O)/C1=C\c1ccc(C)cc1,i
O=c1c2ccccc2nc(/C=C/c2cccnc2)n1Cc1ccccc1,i
S=C(NCCc1ccc(Cl)cc1)NCc1ccccc1,-63.3
CCOC(=O)C1CCN(C(=O)Nc2ccc3nc(-c4ccco4)c(-c4ccco4)nc3c2)CC1,i
C=CC1=C(C(=O)O)N2C(=O)C(NC(=O)Cc3ccccc3)C2SC1 (stereo unspecified),i
Cc1cc(/C=C\c2ccc3cc(N(C)C)ccc3[n+]2C)c(C)n1-c1ccccc1,i
CC1(C)Cc2c(c(N3CCOCC3)nc3sc4c(NCC5CCCO5)nnnc4c23)CS1 (stereo unspecified),i
O=C1C(=Cc2ccc(Br)o2)C(=O)c2ccccc21,i
CC1(C)CC[C@]2(C(=O)n3ccnc3)CC[C@]3(C)[C@H](C(=O)C=C4[C@@]5(C)C=C(C#N)C(=O)C(C)(C)[C@@H]5CC[C@]43C)[C@@H]2C1,i
CC(CCC(C)C(C)(C)C)[C@@H]1CC[C@H]2C3C[C@H](OS(O)(=S)=S)[C@H]4C[C@H](OS(O)(=S)=S)[C@@H](OS(O)(=S)=S)C[C@]4(C)[C@H]3CC[C@]12C (stereo partly specified) (tested in a mixture with another compound),i
O=NNc1nc2ccccc2n1Cc1ccccc1,-40.1
CN(C)c1ccc(C=c2c3ccccc3n3c2cc(-c2ccccc2)[n+]3C)cc1,i
O=c1cc(O)sc2ccccc12,i
N#Cc1ccc(CSc2nnc(NC(=O)c3ccc4ncsc4c3)s2)cc1,i
CC(NC1=CC(=O)c2cccnc2C1=O)C(O)c1ccccc1 (stereo unspecified),i
COCCNc1ccc([N+](=O)[O-])cc1C(=O)Nc1cccc(C)n1,-57.6
Cc1ccc(NC(=O)CN2C(=O)S/C(=C/c3ccc(-c4cc(C(=O)O)ccc4C)o3)C2=O)cc1C,i

# High-throughput results (PubChem BioAssay)
